The source made the active and inactive calls. No cut-off for these calls is given here.
Tests used:
[1] = Cmax in cynomolgus monkey at 5 mg/kg, po by LC-MS/MS analysis; type: ADME, organism-based, Macaca fascicularis; set-up: dose 5 mg/kg, route po; conditions: in vivo
[2] = Intrinsic clearance in monkey liver microsomes by LC-MS/MS analysis; type: ADME, Macaca mulatta, Microsome; conditions: rhesus monkey, read-out: CLH
Method in brief: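 Liver microsomes were incubated with the compound at 37 °C with NADPH as cofactor and sampled at 0, 5, 15, 30 and 60 min. Half-life (min) and in vitro CLint (mL min⁻¹ kg) were derived from these samples.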

HFL1 [3] = assay: Antifibrotic activity in TGF-beta1-induced HFL1 cell injury assessed as down regulation of collagen 3 mRNA expression at 0.625 to 10 uM measured after 24 hrs by RT-PCR analysis; type: functional, cell-based; conditions: Homo sapiens, dose 0.625-10 µM
Method in brief: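 TGF-β1-induced HFL-1 cells treated 24 h (test range 0.625–10 μM; comparator 3 mM); collagen 1 and collagen 3 mRNA measured by RT-PCR; mean of n = 3.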

[4] = Half life in cynomolgus monkey at 1 mg/kg, iv by LC-MS/MS analysis; type: ADME, organism-based, Macaca fascicularis; conditions: in vivo
[5] = molecular target: Voltage-gated inwardly rectifying potassium channel KCNH2 (Homo sapiens, UniProt Q12809); assay: Inhibition of human ERG stably expressed in CHO cells by automated Qpatch clamp method; type: toxicity, cell-based
Method in brief: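 CHO cell line stably transfected with hERG cDNA expressing hERG channels; channel inhibition measured, IC50 reported.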

[6] = AUC(infinity) in Sprague-Dawley rat model of bleomycin-induced pulmonary fibrosis at 2 mg/kg, iv by LC-MS/MS analysis; type: ADME, organism-based; set-up: time infinity, dose 2 mg/kg, route iv; conditions: in vivo
Method in brief: (§1)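 Male Sprague-Dawley rats with induced pulmonary fibrosis; single i.v. (2.0 mg kg⁻¹) or p.o. (5.0 mg kg⁻¹) administration. Plasma samples stored at −70 °C; the supernatant was analysed by LC-MS/MS for PK parameters.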

HFL1 [7] = assay: Antiproliferative activity against human HFL1 cells assessed as reduction in cell proliferation measured after 24 hrs by CCK-8 assay; type: functional, cell-based; conditions: HFL1, 24 h
Method in brief: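 Human fetal lung fibroblasts (HFL-1); growth inhibition quantified with CCK-8; IC50 averaged from 3 experiments, each in duplicate.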

[8] = Half life in rat liver microsomes by LC-MS/MS analysis; type: ADME, Microsome
Method in brief: (§2)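 Liver microsomes (human, monkey, dog, rat, mouse) incubated with test compound at 37 °C with NADPH cofactor; samples at 0, 5, 15, 30, 60 min for half-life and in vitro CLint.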

[9] = Tmax in Sprague-Dawley rat model of bleomycin-induced pulmonary fibrosis at 5 mg/kg, po by LC-MS/MS analysis; type: ADME, organism-based; conditions: in vivo
Method in brief: (§3)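 Male Sprague-Dawley rats with induced pulmonary fibrosis were dosed 2.0 mg kg⁻¹ i.v. or 5.0 mg kg⁻¹ p.o. Plasma was stored at -70 °C, and the supernatant was analysed by LC-MS/MS.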

[10] = Half life in human liver microsomes by LC-MS/MS analysis; type: ADME, Microsome; method in brief: as §2
[11] = Mutagenecity in Salmonella typhimurium TA100 at 7.8 to 1000 ug measured after 2 to 3 days by mini-Ames test; type: toxicity, Salmonella enterica subsp. enterica serovar Typhimurium; conditions: dose lower 7.8 µg, time lower 2 day, dose upper 1000 µg, time upper 3 day
Method in brief: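 Bacterial reverse mutation assay scoring reverse gene mutations at the histidine locus in Salmonella typhimurium strains TA98 and TA100.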

[12] = Half life in dog at 5 mg/kg, po by LC-MS/MS analysis; type: ADME, organism-based, Canis lupus familiaris; conditions: in vivo
[13] = AUClast in Sprague-Dawley rat model of bleomycin-induced pulmonary fibrosis at 2 mg/kg, iv by LC-MS/MS analysis; type: ADME, organism-based; set-up: time 0 - last, dose 2 mg/kg, route iv; conditions: in vivo; method in brief: as §1
[14] = Clearance in cynomolgus monkey at 1 mg/kg, iv by LC-MS/MS analysis; type: ADME, organism-based, Macaca fascicularis; conditions: in vivo
[15] = Half life in monkey liver microsomes by LC-MS/MS analysis; type: ADME, Macaca mulatta, Microsome; conditions: rhesus monkey; method in brief: as §2
[16] = AUClast in cynomolgus monkey at 5 mg/kg, po by LC-MS/MS analysis; type: ADME, organism-based, Macaca fascicularis; set-up: time 0 - last, dose 5 mg/kg, route po; conditions: in vivo
[17] = Oral bioavailability in Sprague-Dawley rat model of bleomycin-induced pulmonary fibrosis at 5 mg/kg by LC-MS/MS analysis; type: ADME, organism-based; conditions: in vivo; method in brief: as §3
[18] = Half life in dog at 1 mg/kg, iv by LC-MS/MS analysis; type: ADME, organism-based, Canis lupus familiaris; conditions: in vivo
[19] = Volume of distribution at steady state in dog at 1 mg/kg, iv by LC-MS/MS analysis; type: ADME, organism-based, Canis lupus familiaris; conditions: in vivo, read-out: Vdss
[20] = Intrinsic clearance in human liver microsomes by LC-MS/MS analysis; type: ADME, Microsome; conditions: read-out: CLH; method in brief: as §2

Chain of Voltage-gated inwardly rectifying potassium channel KCNH2 (Q12809 whole entry): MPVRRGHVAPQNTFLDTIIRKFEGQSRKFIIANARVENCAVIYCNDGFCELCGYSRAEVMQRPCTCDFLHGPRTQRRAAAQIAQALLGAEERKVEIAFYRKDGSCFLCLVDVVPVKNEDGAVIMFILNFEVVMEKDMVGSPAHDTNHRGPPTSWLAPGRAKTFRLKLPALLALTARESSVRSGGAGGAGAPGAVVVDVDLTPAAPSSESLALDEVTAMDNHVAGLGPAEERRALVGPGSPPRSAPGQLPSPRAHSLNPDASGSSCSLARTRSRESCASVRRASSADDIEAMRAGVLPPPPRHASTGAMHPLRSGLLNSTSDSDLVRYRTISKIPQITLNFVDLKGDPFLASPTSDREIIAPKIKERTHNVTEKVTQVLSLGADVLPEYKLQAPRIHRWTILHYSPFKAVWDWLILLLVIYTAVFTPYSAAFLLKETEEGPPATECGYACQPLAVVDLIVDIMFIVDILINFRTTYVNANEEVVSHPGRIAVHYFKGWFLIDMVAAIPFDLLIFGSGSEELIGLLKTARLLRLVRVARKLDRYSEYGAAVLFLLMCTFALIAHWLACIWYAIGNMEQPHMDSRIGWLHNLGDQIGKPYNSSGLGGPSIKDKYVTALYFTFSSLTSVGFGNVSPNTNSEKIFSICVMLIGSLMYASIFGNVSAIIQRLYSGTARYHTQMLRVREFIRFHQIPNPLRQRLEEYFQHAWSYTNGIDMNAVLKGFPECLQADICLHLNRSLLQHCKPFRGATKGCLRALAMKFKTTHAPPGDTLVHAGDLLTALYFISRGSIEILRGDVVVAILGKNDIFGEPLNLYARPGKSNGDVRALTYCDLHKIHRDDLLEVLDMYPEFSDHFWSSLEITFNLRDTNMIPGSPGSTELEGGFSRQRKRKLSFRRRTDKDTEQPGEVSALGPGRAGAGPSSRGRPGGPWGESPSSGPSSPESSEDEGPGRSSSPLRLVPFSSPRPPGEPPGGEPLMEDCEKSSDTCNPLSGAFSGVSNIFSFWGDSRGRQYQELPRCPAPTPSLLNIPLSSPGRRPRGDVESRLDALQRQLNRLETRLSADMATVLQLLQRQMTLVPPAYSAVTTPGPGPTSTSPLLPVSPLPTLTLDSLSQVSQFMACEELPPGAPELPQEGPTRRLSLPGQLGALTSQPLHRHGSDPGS

With Cc1cc(=O)n(-c2ccc(N3CCC(Cc4ccc(Cl)c(F)c4)CC3)c(Cl)c2)c(C)n1 the Cmax [1] was 1060 ng/mL, the CLint scaled [2] was 48.6 mL/min/kg and the Activity (HFL1 [3]) was “Active”. For the same compound, the half-life [4] was 16 h, the IC50 [5] was > 30 µM and the AUC(0-inf) [6] was 7980 ng·h/mL. The IC50 (HFL1 [7]) was 60 µM, the half-life [8] was 1.71 h and the Tmax [9] was 1.7 h. The half-life [10] was 1.73 h, the Activity [11] was “Non-Toxic” and the half-life [12] was 27 h. It also gave an AUC(0-t) [13] of 4280 ng·h/mL, a clearance [14] of 3.33 mL/min/kg and a half-life [15] of 0.695 h. For the same compound, the AUC(0-t) [16] was 12900 ng·h/mL, the bioavailability [17] was 105% and the half-life [18] was 11 h. It also gave a Vd [19] of 1.8 L/kg and a CLint scaled [20] of 16.7 mL/min/kg.
